Laboratory results taken from ChEMBL document CHEMBL3393001, “Flavonoids as noncompetitive inhibitors of Dengue virus NS2B-NS3 protease: inhibition kinetics and docking studies” (Bioorg Med Chem, 2015).
Converted amounts (≈) assume the structure as drawn.

Legend:
dengue virus type 2 = assay: Antiviral activity against dengue virus 2 infected in african green monkey Vero cells assessed as reduction in viral replication dosed after adsorption with 200 FFU of virus for 1 hour by foci forming unit reduction assay; format: functional, organism-based
[1] = Inhibition of dengue virus 2 NS2B-NS3 serine protease assessed as reduction in hydrolysis of Boc-Gly-Arg-Arg-7-amino-4-methylcumarin substrate; parameters: species or system dengue virus type 2
[2] = Inhibition of dengue virus 2 NS2B-NS3 serine protease assessed as reduction in hydrolysis of Boc-Gly-Arg-Arg-7-amino-4-methylcumarin substrate by Dixon plot; parameters: species or system dengue virus type 2
How it was run: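 Recombinant DENV2 NS2B-NS3 at 47.63 nM in 200 mM Tris-HCl pH 9.5, 6 mM NaCl, 30% glycerol. Boc-Gly-Arg-Arg-AMC at 25–200 µM with inhibitor fixed at 10–32 µM; AMC release read at ex 380/em 460 nm. Analysed by Lineweaver-Burk and Dixon plots, with Ki = Kiapp/(1+[S]/Km), [S] […] Mean of three independent assays.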

[3] = Inhibition of dengue virus 3 NS2B-NS3 serine protease assessed as reduction in hydrolysis of Boc-Gly-Arg-Arg-7-amino-4-methylcumarin substrate; parameters: species or system dengue virus type 3
How it was run: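 Recombinant DENV3 NS2B-NS3 (50 nM) was run in 50 mM Tris HCl pH 9.0 with 1 mM CHAPS and 100 substrate. Compounds in DMSO were screened at 50 final, with IC50 from serial dilutions over 0.5–200. Three independent determinations in duplicate; background-corrected 2-parameter fit (lower limit 0, upper 100).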

[4] = Inhibition of dengue virus 3 NS2B-NS3 serine protease assessed as reduction in hydrolysis of Boc-Gly-Arg-Arg-7-amino-4-methylcumarin substrate by Dixon plot; parameters: species or system dengue virus type 3
[5] = Non-competitive inhibition of dengue virus 2 NS2B-NS3 serine protease assessed as reduction in hydrolysis of Boc-Gly-Arg-Arg-7-amino-4-methylcumarin substrate by Lineweaver-Burk plot and Dixon plot; parameters: species or system dengue virus type 2
[6] = Binding affinity to NT-647-NHS fluorescent dye-labeled dengue virus 3 NS2B-NS3 serine protease incubated for 10 mins by microscale thermophoresis method; parameters: species or system dengue virus type 3
How it was run: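 Recombinant DENV3 NS2B-NS3, dye-labeled, mixed 1:1 with ligand dilutions to a final 25 nM protein and 0.06–1000 µM ligand. Buffer: 50 mM Tris-HCl pH 9.0, 1 mM CHAPS, plus 10% DMSO and 0.05% Tween 20 on the ligand side only. After 10 min, capillary thermophoresis was measured. KD came from data fitting, mean of three independent assays.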

Row | Structure (SMILES) | IC50 (dengue virus type 2) | IC50 [1] | IC50 [3] | Ki [2] | Ki [4] | Ki [5] | Kd [6]
1 | O=c1cc(-c2ccccc2)oc2cc(O)c(O)c(O)c12 [BAICALEIN] | 6.46 µg/mL (≈ 23.9 µM) | – | – | – | – | – | –
2 | O=c1c(O)c(-c2ccc(O)c(O)c2)oc2cc(O)ccc12 [FISETIN] | 55 µg/mL (≈ 192 µM) | – | – | – | – | – | –
3 | O.O=c1c(O)c(-c2ccc(O)c(O)c2)oc2cc(O)cc(O)c12 [QUERCETIN DIHYDRATE] | 35.7 µg/mL | 35.2 µM | 22.7 µM | 20.7 µM | 19.9 µM | – | 20 µM
4 | C[C@@H]1O[C@@H](Oc2c(-c3ccc(O)c(O)c3)oc3cc(O)cc(O)c3c2=O)[C@H](O)[C@H](O)[C@H]1O [QUERCITRIN] | – | 43.6 µM | 32 µM | 25.7 µM | 28 µM | – | –

Further lines, with some results ahead:

Row | IC50 (dengue virus type 2) | IC50 [1] | IC50 [3] | Structure (SMILES) | Ki [2] | Ki [4] | Ki [5] | Kd [6]
5 | – | 44 µM | 42.4 µM | O=c1c(O[C@@H]2O[C@H](CO)[C@@H](O)[C@H](O)[C@H]2O)c(-c2ccc(O)c(O)c2)oc2cc(O)cc(O)c12 [ISOQUERCETIN] | 25.9 µM | 37.1 µM | – | –
6 | – | 37.8 µM | 27.7 µM | O=c1c(O)c(-c2ccc(O)cc2)oc2cc(O)cc(O)c12 [KAEMPFEROL] | 22.3 µM | 24.2 µM | – | –
7 | – | 22.3 µM | 29.3 µM | O=c1c(O)c(-c2cc(O)c(O)c(O)c2)oc2cc(O)cc(O)c12 [MYRICETIN] | – | 25.7 µM | 4.7 µM | –
